For data set [1], the target named is Integrin alpha-V/beta-3 (Homo sapiens, UniProt P05106+P06756). In words: Inhibitory activity against alpha v beta-3 receptor using scintillation proximity assay (SPAV3). It is filed as protein-complex assay.
A short description of data set [2]: Clearance value in rat at 0.5 mg/kg dose in intravenous and 1 mg/kg of peroral. It is filed as ADME, organism-based. The settings on record: in vivo.
A short description of data set [3]: Bioavailability in dog (dose 0.2 mg/kg i.v. and 1 mg/kg p.o.). The class given is ADME, organism-based, Canis lupus familiaris. Particulars: in vivo, po. The method, boiled down:
(§1)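 Dogs given compound in water at 0.2 mpk iv and 1 mpk po; oral bioavailability, plasma clearance and plasma half-life derived from plasma levels.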

A short description of data set [4]: Half life in rat at 0.5 mg/kg dose in intravenous and 1 mg/kg of peroral. It is filed as ADME, organism-based. The settings on record: in vivo.
The test system of data set [5] is Rattus norvegicus. In words: Effect on distal femoral metaphysis (DFM)-bone mineral density (BMD) in ovariectomized female rats; OVX + 5e dosed orally 20 mg/kg/d. The settings on record: route oral.
Data set [6] is described as follows: h-Protein binding value of the compound. It is filed as ADME. Further details: concentration or dose not given beside the values. Particulars: human. The method, boiled down: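 Binding in human plasma determined by high-throughput ultrafiltration of diluted plasma in pH 7.4 buffer.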
Data set [7] can be described thus: Bioavailability in monkey (dose 0.2 mg/kg i.v. and 1 mg/kg p.o.). The class given is ADME, organism-based. Particulars: cercopithecidae, in vivo, po.
Data set [8] can be described thus: Half life in monkey at 0.2 mg/kg dose in intravenous and 1 mg/kg of peroral. The class given is ADME, organism-based. The settings on record: cercopithecidae, in vivo.
Data set [9] can be described thus: Half life in dog at 0.2 mg/kg dose in intravenous and 1 mg/kg of peroral. It is filed as ADME, organism-based, Canis lupus familiaris. Particulars: in vivo. The method, boiled down:
as §1

The nature of data set [10]: Bioavailability in rat (dose 0.5 mg/kg i.v. 1 mg/kg of p.o.). It is filed as ADME, organism-based. Particulars: in vivo, po.
Data set [11] is described as follows: Partition coefficient (logP). It is filed as physicochemical. Particulars: octanol/water. In outline: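 log P measured as partition between octanol and pH 7.4 buffer.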
Data set [12] in a line: Clearance value in dog at 0.2 mg/kg dose in intravenous and 1 mg/kg of peroral. Particulars: in vivo. It is filed as ADME, organism-based, Canis lupus familiaris. In outline:
as §1

In data set [13] the test system is Rattus norvegicus. As to the kind of experiment: Effect on distal femoral metaphysis (DFM)-bone mineral density (BMD) in ovariectomized female rats; OVX + 5e dosed orally 30 mg/kg/d. The settings on record: route oral.
A short description of data set [14]: Clearance value in monkey at 0.2 mg/kg dose in intravenous and 1 mg/kg of peroral. It is filed as ADME, organism-based. The settings on record: cercopithecidae, in vivo.
The subject of data set [15] is Rattus norvegicus. As to the kind of experiment: Effect on distal femoral metaphysis (DFM)-bone mineral density (BMD) in ovariectomized female rats; OVX + 5f dosed orally 3 mg/kg. It is filed as functional. Particulars: route oral. The method, boiled down: (§2)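 Female rats ovariectomized, then dosed orally q.d. at 1, 3 or 10 mg/kg starting within 24 h, for 28 days. Comparators were sham-operated rats, OVX rats on vehicle, and OVX rats on alendronate 0.003 mg/kg/d s.c. BMD (mg/cm2) measured at the distal femoral metaphysis, given as mean ± SEM. Groups compared by Kruskal–Wallis ANOVA with Student–Newman–Keuls post-hoc test.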

In data set [16] the test system is Rattus norvegicus. In words: Effect on distal femoral metaphysis (DFM)-bone mineral density (BMD) in ovariectomized female rats; OVX + 5f dosed orally 10 mg/kg. It is filed as functional. The settings on record: route oral. The method, boiled down:
as §2

For data set [17], the system named is Rattus norvegicus. In words: Effect on distal femoral metaphysis (DFM)-bone mineral density (BMD) in ovariectomized female rats; OVX + 5f dosed orally 1 mg/kg. It is filed as functional. The settings on record: route oral. In outline:
as §2

The source of these data is ChEMBL document CHEMBL1138759, “Nonpeptide alphavbeta3 antagonists. Part 11: discovery and preclinical evaluation of potent alphavbeta3 antagonists for the prevention and treatment of osteoporosis” (J Med Chem, 2004).

The structures appear in SMILES notation.

Chain of Integrin alpha-V/beta-3 (P05106 27-788 limits assumed): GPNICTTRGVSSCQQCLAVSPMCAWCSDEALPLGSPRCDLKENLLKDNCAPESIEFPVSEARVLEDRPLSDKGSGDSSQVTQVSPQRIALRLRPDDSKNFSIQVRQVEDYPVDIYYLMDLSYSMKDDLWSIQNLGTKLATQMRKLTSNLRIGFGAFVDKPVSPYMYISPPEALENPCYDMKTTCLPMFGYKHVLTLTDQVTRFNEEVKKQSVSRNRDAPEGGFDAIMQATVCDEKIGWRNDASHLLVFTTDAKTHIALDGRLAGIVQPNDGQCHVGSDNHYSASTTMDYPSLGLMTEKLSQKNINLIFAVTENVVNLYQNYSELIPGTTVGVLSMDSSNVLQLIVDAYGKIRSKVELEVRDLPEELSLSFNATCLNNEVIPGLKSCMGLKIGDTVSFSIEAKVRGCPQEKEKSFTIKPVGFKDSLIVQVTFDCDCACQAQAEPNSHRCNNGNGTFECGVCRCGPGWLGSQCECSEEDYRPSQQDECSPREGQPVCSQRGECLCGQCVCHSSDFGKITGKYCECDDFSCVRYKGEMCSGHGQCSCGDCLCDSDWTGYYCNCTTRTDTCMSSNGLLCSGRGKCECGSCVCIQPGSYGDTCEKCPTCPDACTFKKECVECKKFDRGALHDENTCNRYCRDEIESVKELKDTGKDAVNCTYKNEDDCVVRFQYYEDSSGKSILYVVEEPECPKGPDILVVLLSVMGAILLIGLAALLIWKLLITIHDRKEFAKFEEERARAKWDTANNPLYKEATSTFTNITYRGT
Chain of Integrin alpha-V/beta-3 (P06756 31-889 limits assumed): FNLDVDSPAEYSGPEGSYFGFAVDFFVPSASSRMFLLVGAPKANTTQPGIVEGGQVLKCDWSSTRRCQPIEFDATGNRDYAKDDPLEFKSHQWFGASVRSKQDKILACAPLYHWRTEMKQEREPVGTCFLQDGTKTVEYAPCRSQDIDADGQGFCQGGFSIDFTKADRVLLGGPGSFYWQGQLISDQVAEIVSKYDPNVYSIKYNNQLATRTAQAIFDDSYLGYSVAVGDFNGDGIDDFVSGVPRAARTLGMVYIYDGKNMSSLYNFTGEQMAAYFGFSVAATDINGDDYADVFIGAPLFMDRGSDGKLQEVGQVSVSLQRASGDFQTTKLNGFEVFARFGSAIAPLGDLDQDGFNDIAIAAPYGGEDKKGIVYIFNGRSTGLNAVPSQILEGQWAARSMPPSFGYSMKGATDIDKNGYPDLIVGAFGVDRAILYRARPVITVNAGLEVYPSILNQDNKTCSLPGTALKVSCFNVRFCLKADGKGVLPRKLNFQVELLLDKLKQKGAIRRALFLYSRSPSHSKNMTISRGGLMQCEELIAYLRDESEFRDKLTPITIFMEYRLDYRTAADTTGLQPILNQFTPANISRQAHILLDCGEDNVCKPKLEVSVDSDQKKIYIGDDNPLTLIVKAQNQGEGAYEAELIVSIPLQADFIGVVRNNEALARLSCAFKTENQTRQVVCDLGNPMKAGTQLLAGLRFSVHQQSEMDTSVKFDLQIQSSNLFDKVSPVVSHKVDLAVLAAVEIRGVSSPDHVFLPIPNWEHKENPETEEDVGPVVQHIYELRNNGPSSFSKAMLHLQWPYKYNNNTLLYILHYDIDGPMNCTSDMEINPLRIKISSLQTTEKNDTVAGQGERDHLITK
Chain of Integrin alpha-V/beta-3 (P06756 891-1048 limits assumed): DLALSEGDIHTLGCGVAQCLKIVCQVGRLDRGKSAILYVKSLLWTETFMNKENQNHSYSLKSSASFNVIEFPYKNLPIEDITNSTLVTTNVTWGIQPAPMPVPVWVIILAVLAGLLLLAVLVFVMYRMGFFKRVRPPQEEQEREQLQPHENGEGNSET

In general, IC50 refers to the concentration needed to halve the response being measured. `O=C(O)C[C@H](NC(=O)CCCCc1ccc2c(n1)NCCC2)c1cccc(F)c1` gave a half-inhibitory concentration (IC50) in data set [1] of 27.7 nM.
One may read the bioavailability as the share of a dose that reaches the circulation, judged against a reference dose that is usually intravenous. Broadly, the half-life is the time in which the quantity being followed falls by half. One may read the logP as a log measure of how a compound divides between an organic and an aqueous phase. Regarding `O=C(O)C[C@H](CCCCCCc1ccc2c(n1)NCCC2)c1cncnc1`, the clearance amounted to 30 mL/min/kg in [2], 3.9 mL/min/kg in [12] and 19 mL/min/kg in data set [14]. The compound further showed a concentration for half-maximal inhibition (IC50) in data set [1] of 0.07 nM. The bioavailability in [3] was 66%; in data set [7], 46%; in data set [10], 45%. Also, the half-life in [4] was 4.5 h; in [8] it was 2.3 h; in data set [9], 6.4 h. Further, the values for the DFM in data set [5] and in [13] were 150.8 mg/cm2 and 153.2 mg/cm2, respectively. The Activity in [6] amounted to 94%. For the same compound, the logP in [11] (read-out: logP) was 0.1.
Regarding `O=C(O)C[C@H](CCCCCCc1ccc2c(n1)NCCC2)c1ccc2c(c1)OCC2`, the 50% inhibitory concentration (IC50) in [1] was 0.21 nM. For the same compound, the bioavailability in [3] is > 99%. The Activity in data set [6] came out at 99.9%. For the same compound, the half-life in data set [9] is 5.8 h. Moreover, the lipophilicity (logP) in [11] (read-out: logP) was 2.39. This compound displayed a clearance in data set [12] of 7.9 mL/min/kg.
With `O=C(O)C[C@H](CCCCCCc1ccc2c(n1)NCCC2)c1cnc2ccccc2c1`, inhibition in data set [1] was half-maximal at 0.2 nM (IC50). Also, in data set [3], the bioavailability amounted to 65%. In addition, the Activity in data set [6] is > 99.9%. The half-life in [9] was 5 h. Further, the lipophilicity (logP) in data set [11] (read-out: logP) came out at 2.39. Also, the clearance in data set [12] was found to be 3 mL/min/kg.
`O=C(O)CC(NC(=O)CCCCc1ccc2c(n1)NCCC2)c1cncnc1` (stereo not drawn) yielded a bioavailability in data set [3] of 10%. Besides, in [6], the Activity stood at 44%. For the same compound, the logP in [11] (read-out: logP) is -1.2. In addition, the clearance in [12] is 26 mL/min/kg.
Consider `Cc1ncc([C@@H](CCCCCCc2ccc3c(n2)NCCC3)CC(=O)O)cn1`, for which the values for the clearance in data set [2], in data set [12] and in data set [14] were 3.6 mL/min/kg, 2.5 mL/min/kg and 4.5 mL/min/kg, respectively. The same compound returned an IC50 in data set [1] of 0.08 nM. Further, the results for the DFM in [15], in [16] and in [17] were 173 mg/cm2, 176 mg/cm2 and 158.3 mg/cm2, respectively. Besides, the results for the bioavailability in [3], in data set [7] and in data set [10] were 83%, 75% and 100%, respectively. Moreover, the figures for the half-life in data set [4], in data set [8] and in data set [9] were 5.1 h, 17 h and 9.5 h, respectively. For the same compound, in data set [6], the Activity is on record as 96%. In [11] (read-out: logP), the log partition coefficient (logP) is 0.43.
In turn, `O=C(O)CC(CCCCCCc1ccc2c(n1)NCCC2)c1cccc(F)c1` (stereo not drawn) showed an IC50 in data set [1] of 0.93 nM.
In the case of `COc1ccc([C@@H](CCCCCCc2ccc3c(n2)NCCC3)CC(=O)O)cn1`, the IC50 in [1] worked out at 0.65 nM. The same compound displayed a bioavailability in data set [3] of 49%. The Activity in [6] stood at 99.5%. Moreover, in [9], the half-life was 9.5 h. The same compound displayed a logP in data set [11] of 1.67. The compound also displayed a clearance in data set [12] of 5.1 mL/min/kg.
`CC(C)c1ncc([C@@H](CCCCCCc2ccc3c(n2)NCCC3)CC(=O)O)cn1` came in with a half-inhibitory concentration (IC50) in data set [1] of 0.52 nM. Further, in data set [6], the Activity is reported as 99%. Besides, the logP in data set [11] (read-out: logP) is 1.32.
In turn, `COc1ncc([C@@H](CCCCCCc2ccc3c(n2)NCCC3)CC(=O)O)cn1` showed a concentration for half-maximal inhibition (IC50) in [1] of 0.11 nM. The bioavailability in [3] was determined as 100%. The same compound returned an Activity in data set [6] of 97%. Moreover, in [9], the half-life is 6.8 h. Besides, in [11] (read-out: logP), the log partition coefficient (logP) turned out to be 0.65. Further, the clearance in data set [12] was found to be 4.3 mL/min/kg.
`O=C(O)CC(/C=C/CCCCc1ccc2c(n1)NCCC2)c1cccc(F)c1` (stereo not drawn) had a half-inhibitory concentration (IC50) in [1] of 7.2 nM.
